This is an account of results in ChEMBL document CHEMBL4706773, “Discovery of Novel PTP1B Inhibitors Derived from the BH3 Domain of Proapoptotic Bcl-2 Proteins with Antidiabetic Potency” (ACS Med Chem Lett, 2021).

One assay deals with Mus musculus. The experiment in a line: Antidiabetic activity in diabetic db/db C57BL/K mouse assessed as decrease in blood glucose at 0.5 umol/kg, sc qd for 7 days measured at 1 hr post-last drug dosing by blood glucose meter analysis. To be noted: 168 h, time 7 day. Type of assay: functional. An outline of the steps:
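Diabetic db/db mice received a daily s.c. dose (0.5 or 2 μmol/kg) or vehicle for one week. Blood glucose was compared at baseline and at 1 week, and the value is the percent decrease of blood glucose. Liraglutide was the positive control.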

Assay [1] concerns the target T1, Tyrosine-protein phosphatase non-receptor type 1 (Homo sapiens, UniProt P18031).
T1 sequence (P18031 whole entry): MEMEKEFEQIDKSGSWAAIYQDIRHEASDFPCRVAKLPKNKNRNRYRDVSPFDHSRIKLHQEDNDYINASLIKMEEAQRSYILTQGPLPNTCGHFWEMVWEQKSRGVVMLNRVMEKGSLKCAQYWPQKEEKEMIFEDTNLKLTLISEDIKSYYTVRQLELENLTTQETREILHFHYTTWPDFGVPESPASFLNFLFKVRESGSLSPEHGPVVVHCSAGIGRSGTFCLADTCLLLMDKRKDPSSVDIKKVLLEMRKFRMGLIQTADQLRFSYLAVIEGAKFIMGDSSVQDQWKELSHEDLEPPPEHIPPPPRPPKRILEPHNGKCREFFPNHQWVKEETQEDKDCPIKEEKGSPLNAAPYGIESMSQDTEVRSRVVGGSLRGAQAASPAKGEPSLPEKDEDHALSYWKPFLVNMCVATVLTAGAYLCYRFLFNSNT
The experiment in a line: Binding affinity to recombinant human PTP1B measured by Surface plasmon resonance assay. Background: In SPR one partner is held on a chip, and binding of the other changes the refractive index at the surface.

The target of assay [2] is T1, Tyrosine-protein phosphatase non-receptor type 1. The experiment in a line: Inhibition of recombinant N-terminal His-tagged human PTP1B (E2 to N321) expressed in Escherichia coli expression system assessed by dephosphorylation of substrate pNPP measured for 4 mins by plate reader analysis.
The target in assay [3] is T2, Tyrosine-protein phosphatase non-receptor type 1 (Homo sapiens) (UniProt P18031).
T2 sequence (whole entry): T1 sequence (P18031 whole entry)
The assay is described as follows: Inhibition of PTP1B in human insulin resistant HepG2 cells assessed as induction of 2-NBDG uptake incubated with compound for 24 hrs followed by treatment with insulin for 30 mins and later incubated with 2-NBDG for 30 mins by fluorimetric method. In kind it is cell-based. To be noted: dose 0.1-10 µM, time 25.0 hrs. An outline of the steps: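 HepG2 cells were made insulin-resistant with palmitic acid, then treated 24 h with test agents at several concentrations. Vehicle was equal-volume DMSO. Mean ± SD, n = 4, compared with vehicle.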

Assay [4] deals with T2, Tyrosine-protein phosphatase non-receptor type 1 (Homo sapiens). The experiment in a line: Binding affinity to recombinant human PTP1B assessed as on-rate constant, Kon measured by Surface plasmon resonance assay.
The target is the same in assay [5]. The experiment in a line: Binding affinity to recombinant human PTP1B assessed as off-rate constant, Koff measured by Surface plasmon resonance assay.

Peptide text beside a SMILES is read from it. * marks the point of attachment. Palmitoyl = CCCCCCCCCCCCCCCC(=O)*

Regarding `CCCCCCCCCCCCCCCC(=O)N[C@@H](CCC(=O)NCCCC[C@H](NC(=O)[C@H](C)NC(=O)[C@H](C)NC(=O)[C@H](CCC(N)=O)NC(=O)CNC(=O)[C@H](CCC(=O)O)NC(=O)[C@H](CC(C)C)NC(=O)[C@H](Cc1ccc(O)cc1)NC(=O)[C@H](CO)NC(=O)[C@H](CO)NC(=O)[C@@H](NC(=O)[C@H](CC(=O)O)NC(=O)[C@H](CO)NC(=O)[C@@H](NC(=O)[C@H](Cc1ccccc1)NC(=O)[C@@H](NC(=O)CNC(=O)[C@H](CCC(=O)O)NC(=O)[C@H](C)NC(=O)[C@@H](N)Cc1cnc[nH]1)[C@@H](C)O)[C@@H](C)O)C(C)C)C(=O)N[C@@H](CCC(=O)O)C(=O)N[C@@H](Cc1ccccc1)C(=O)N[C@H](C(=O)N[C@@H](C)C(=O)N[C@@H](Cc1c[nH]c2ccccc12)C(=O)N[C@@H](CC(C)C)C(=O)N[C@H](C(=O)N[C@@H](CCCNC(=N)N)C(=O)NCC(=O)N[C@@H](CCCNC(=N)N)C(=O)NCC(=O)O)C(C)C)[C@@H](C)CC)C(=O)O` [LIRAGLUTIDE], in the assay with Mus musculus, the inhibition in vivo (commonly the change of the read-out against control, counted positive when it falls) at 0.5 µmol/kg was found to be 72.6%.

As to `CCCCCCCCCCCCCCCC(=O)N[C@@H](CS)C(=O)N[C@@H](C)C(=O)N[C@H](C(=O)N[C@@H](CCC(N)=O)C(=O)N[C@@H](CC(C)C)C(=O)N[C@@H](CCCNC(=N)N)C(=O)N[C@@H](CCCNC(=N)N)C(=O)N[C@@H](Cc1ccccc1)C(=O)NCC(=O)N[C@@H](CC(=O)O)C(=O)N[C@@H](CCCCN)C(=O)N[C@@H](CC(C)C)C(=O)O)[C@@H](C)O` (Palmitoyl-CATQLRRFGDKL-OH), the Kd (usually the concentration at which binding is half-saturated) in assay [1] is “Not Active”.

On to `CCCCCCCCCCCCCCCC(=O)N[C@H](C(=O)N[C@@H](C)C(=O)N[C@@H](CCCNC(=N)N)C(=O)N[C@@H](CCCCN)C(=O)N[C@@H](CC(C)C)C(=O)N[C@@H](CCC(N)=O)C(=O)N[C@@H](CS)C(=O)N[C@H](C(=O)N[C@@H](C)C(=O)N[C@@H](CC(=O)O)C(=O)N[C@@H](CCC(N)=O)C(=O)N[C@@H](Cc1ccccc1)C(=O)O)[C@@H](C)CC)[C@@H](C)CC` (Palmitoyl-IARKLQCIADQF-OH), for which the Kd result in assay [1] is listed as “Not Active”.

In the case of H-STKKLSECLKRIGDELDSNM-OH, the Kd in assay [1] (read-out: Kd) was 86.3 nM. For the same compound, the concentration for half-maximal inhibition (IC50) (usually the concentration that gives 50% inhibition) in assay [2] was 5250 nM. In assay [3], the inhibition entry was “Dose-dependent effect”. The K in assay [4] was 9.73 10^3/M.s; in assay [5], 8.39 10^-4/s.

H-WAREIGAQLRRMADDLNAQY-OH: the dissociation constant Kd in assay [1] (read-out: Kd) amounted to 105 nM. In assay [2], the IC50 came to 6840 nM. For the same compound, the inhibition result in assay [3] is “Dose-dependent effect”. Further, the figures for the K in assay [4] and in assay [5] were 1.45 10^4/M.s and 1.52 10^-4/s, respectively.

`CCCCCCCCCCCCCCCC(=O)N[C@@H](Cc1ccc(O)cc1)C(=O)NCC(=O)N[C@@H](CCCNC(=N)N)C(=O)N[C@@H](CCC(=O)O)C(=O)N[C@@H](CC(C)C)C(=O)N[C@@H](CCCNC(=N)N)C(=O)N[C@@H](CCCNC(=N)N)C(=O)N[C@@H](CCSC)C(=O)N[C@@H](CO)C(=O)N[C@@H](CC(=O)O)C(=O)N[C@@H](CCC(=O)O)C(=O)N[C@@H](Cc1ccccc1)C(=O)O` (Palmitoyl-YGRELRRMSDEF-OH): the Kd entry in assay [1] was “Not Active”.
